Assay [1] concerns the target T1, Geranylgeranyl pyrophosphate synthase (Homo sapiens) (UniProt O95749).
T1 sequence (whole entry): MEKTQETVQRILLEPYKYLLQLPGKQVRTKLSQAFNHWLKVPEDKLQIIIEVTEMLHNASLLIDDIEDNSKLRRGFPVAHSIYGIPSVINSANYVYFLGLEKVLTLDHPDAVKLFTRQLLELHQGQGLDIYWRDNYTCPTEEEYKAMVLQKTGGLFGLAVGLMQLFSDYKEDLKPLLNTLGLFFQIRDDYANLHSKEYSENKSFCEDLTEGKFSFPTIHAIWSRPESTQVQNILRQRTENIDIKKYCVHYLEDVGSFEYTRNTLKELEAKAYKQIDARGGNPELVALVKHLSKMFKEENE
Briefly: Inhibition of GGDPS in human RPMI8266 cells assessed as disruption of Rap1a geranylgeranylation after 48 hrs by immunoblot analysis. It is filed as cell-based. The gist of the method: (§1)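 Cells were lysed in RIPA buffer (0.15 M NaCl, 1% deoxycholate, 0.1% SDS, 1% Triton X-100, 0.05 M Tris HCl) with protease and phosphatase inhibitors. Protein was quantified by BCA, and equal amounts were run on SDS-PAGE and transferred to PVDF. Blots were probed for unmodified Rap1a, a GGTase I substrate, and detected with HRP secondary antibodies and ECL.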

Assay [2] addresses T1, Geranylgeranyl pyrophosphate synthase (Homo sapiens). Briefly: Inhibition of GGDPS in human RPMI8266 cells assessed as lambda light chain levels after 48 hrs by ELISA. It is filed as cell-based.
The nature of assay [3]: Cytotoxicity against human RPMI8266 cells after 48 hrs by MTT assay. Particulars: RPMI8266, 48 h. It is filed as functional, cell-based. Summed up:
(§2)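 Cells were plated at 2.5 ×10^4 cells/100 μL/well and exposed to compounds for 48 hrs. MTT (5 mg/mL in PBS) was then added for 4 hrs, and the product was solubilized overnight at 37 °C in 0.01 M HCl/10% SDS. Absorbance was read at 540 nm, with untreated controls set as 100% MTT activity. Each test ran in quadruplicate across three independent experiments, and EC50 is reported as mean ± standard deviation.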

Assay [4] is described as follows: Cytotoxicity against human MM1S cells after 48 hrs by MTT assay. As to conditions: MM1.S. The assay is classed as functional, cell-based. Summed up:
as §2

Assay [5] is described as follows: Cytotoxicity against human ALMC2 cells after 48 hrs by MTT assay. The assay is classed as functional, cell-based. Particulars: ALMC2, 48 h. Summed up: as §2
Assay [6] concerns the target T1, Geranylgeranyl pyrophosphate synthase (Homo sapiens). Briefly: Inhibition of GGDPS in human RPMI8266 cells assessed as disruption of Rap1a geranylgeranylation at 5 uM after 48 hrs by immunoblot analysis in presence of GGDP. The assay is classed as cell-based. The gist of the method: as §1
For assay [7] the target is unchanged. Briefly: Inhibition of GGDPS in human RPMI8266 cells assessed as lambda light chain levels at 5 uM after 48 hrs by ELISA in presence of GGDP. The assay is classed as cell-based.
Assay [8] has the same target. Briefly: Inhibition of GGDPS in human RPMI8266 cells assessed as disruption of Rap1a geranylgeranylation at 5 uM after 48 hrs by immunoblot analysis in presence of mevalonate. It is filed as cell-based. Summed up:
as §1

Assay [9] shares this target. Briefly: Inhibition of GGDPS in human RPMI8266 cells assessed as lambda light chain levels at 5 uM after 48 hrs by ELISA in presence of mevalonate. The assay is classed as cell-based.
For assay [10] the target is unchanged. Briefly: Inhibition of GGDPS in human RPMI8266 cells assessed as disruption of Rap1a geranylgeranylation at 1 uM after 48 hrs by immunoblot analysis in presence of GGDP. The assay is classed as cell-based. Summed up: as §1
Assay [11] shares this target. Briefly: Inhibition of GGDPS in human RPMI8266 cells assessed as lambda light chain levels at 1 uM after 48 hrs by ELISA in presence of GGDP. The assay is classed as cell-based.
For assay [12] the target is unchanged. Briefly: Inhibition of GGDPS in human RPMI8266 cells assessed as disruption of Rap1a geranylgeranylation at low concentrations after 48 hrs by immunoblot analysis. The assay is classed as cell-based. Summed up:
as §1

The target is the same in assay [13]. Briefly: Inhibition of GGDPS in human RPMI8266 cells assessed as lambda light chain levels at low concentrations after 48 hrs by ELISA. The assay is classed as cell-based.

Activity calls are given as the source filed them. No cut-off for these calls is given here. Bounds are passed on as bounds.

In the case of `CC(C)=CCC/C(C)=C/CC(P(=O)(OCC[C@@H](C)CCC=C(C)C)OCOC(=O)C(C)(C)C)P(=O)(OCOC(=O)C(C)(C)C)OCOC(=O)C(C)(C)C` (stereo partly drawn), the inhibition result in assay [1] and in assay [2] was “Dose-dependent effect” throughout. The EC50 stood at 7.1 µM in assay [3], 5.7 µM in [4] and 12.6 µM in [5].

For `CC[C@H](C)C(=O)O[C@H]1C[C@@H](C)C=C2C=C[C@H](C)[C@H](CC[C@@H]3C[C@@H](O)CC(=O)O3)[C@H]21`, the inhibition entry in assay [6], in assay [7], in assay [8] and in assay [9] was “inactive” each time.

Turning to `CC(C)=CCC/C(C)=C/CC(C/C=C(\C)CCC=C(C)C)(P(=O)(OCC[C@@H](C)CCC=C(C)C)OCOC(=O)C(C)(C)C)P(=O)(OCOC(=O)C(C)(C)C)OCOC(=O)C(C)(C)C` (stereo partly drawn), the inhibition entry in assay [1] and in assay [2] was “Dose-dependent effect” each time. Also, the values for the 50% effective concentration (EC50) in assay [3], in [4] and in assay [5] were 26.7 µM, 48.2 µM and over 100 µM, respectively.

As for `CC(C)=CCC/C(C)=C/CC(CC=C(C)C)(P(=O)(OCC[C@@H](C)CCC=C(C)C)OCOC(=O)C(C)(C)C)P(=O)(OCOC(=O)C(C)(C)C)OCOC(=O)C(C)(C)C` (stereo partly drawn), the inhibition entry in [1] and in [2] was “Dose-dependent effect” throughout. The figures for the EC50 in assay [3], in assay [4] and in assay [5] were 7.3 µM, 25.3 µM and 28.2 µM, respectively.

Turning to `C=CCC(C/C=C(\C)CCC=C(C)C)(P(=O)(OCC[C@@H](C)CCC=C(C)C)OCOC(=O)C(C)(C)C)P(=O)(OCOC(=O)C(C)(C)C)OCOC(=O)C(C)(C)C` (stereo partly drawn), the inhibition result in [1] and in [2] was “Dose-dependent effect” each time. Moreover, the values for the half-maximal effective concentration (EC50) in assay [3], in assay [4] and in assay [5] were 8.4 µM, 10.7 µM and 25.4 µM, respectively.

Turning to `CC(C)=CCC/C(C)=C/CC(C)(P(=O)(OCC[C@@H](C)CCC=C(C)C)OCOC(=O)C(C)(C)C)P(=O)(OCOC(=O)C(C)(C)C)OCOC(=O)C(C)(C)C` (stereo partly drawn), the inhibition result in assay [1] and in [2] was “Dose-dependent effect” each time. Also, the EC50 turned out to be 1.6 µM in assay [3], 2.7 µM in assay [4] and 5.4 µM in [5]. Besides, the inhibition result in [10] and in assay [11] was “inactive” in each case.

Consider `CC(C)=CCC/C(C)=C/CC(C)(P(=O)(OCC[C@H](C)CCC=C(C)C)OCOC(=O)C(C)(C)C)P(=O)(OCOC(=O)C(C)(C)C)OCOC(=O)C(C)(C)C` (stereo partly drawn), for which the inhibition result in [12] and in assay [13] was “Active” throughout.

(Values after ChEMBL document CHEMBL3817777, “A new motif for inhibitors of geranylgeranyl diphosphate synthase” (Bioorg Med Chem, 2016).)
